Results from PubChem BioAssay.
Active and inactive are the calls of the source.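 How the source made its calls, unless noted: active means viability at or below 30% in both replicate assays; inconclusive means viability at or below 30% in just one of the two assays; inactive means the rest.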

Tests used:
[1] = Her2 expression decrease, cell viability multiplex – SKBR3 breast tumor cells, AlphaScreen, ATP viability, primary screen (AID 461;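 active means Her2 level under about 52% in both replicate screens, with viability over 70% of control, limit read from the data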;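 on Her2 level: lower value means less Her2 protein in the cells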;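 on viability: percent of carrier control wells set as 100% viability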); conditions: SKBR3 Her2 protein level, 18-24 h, measured here: SKBR3 viability, ATP luminescence, at 10 µM
[2] = molecular target: Receptor tyrosine-protein kinase erbB-2 (Homo sapiens) (UniProt P04626); assay: as above; conditions: 18-24 h, at 10 µM, stronger effect = lower value
[3] = reduced viability of SK-BR-3 breast cancer cells – cell-based, 24 h, human, pilot screen (AID 572;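 active means viability at or below 10% of carrier control in both of two separate runs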;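 further: compound exposure lasted between 18 and 24 h rather than exactly 24 h; 100% = carrier-treated control wells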); conditions: SK-BR-3 viability, CellTiter-Glo luminescence, at 10 µM, stronger effect = lower value
[4] = HUVEC growth inhibition – cell-based, human, primary screen (AID 575); conditions: HUVEC proliferation, CellTiter-Glo luminescence, 72 h; at 10 µM; stronger effect = lower value;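 further: 100% = median of untreated cell wells with 0.1% DMSO on each plate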
In short: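 Assay system: primary human umbilical vein endothelial cells / Buffer or medium: endothelial basal medium with 2% FBS plus growth supplements / Compound dosing: one dose, 10 µM final, 0.1% DMSO / Timing: 72 h treatment at 37 °C / Signal: CTG luminescence / Benchmarks: 32 DMSO-only cell-control wells (high), 32 MePR drug-control wells (low) per plate / Plate: collagen-coated 384-well format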

[5] = H69AR cell proliferation blockers – human, duplicate replicates, primary screen (AID 580;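 active means viability at or under a set limit in both replicates, limit being median viability minus 3 SD, cut at about 48% in these data, passing the limit was not always enough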;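 further: 100% = mean luminescence of untreated wells and 0% = no signal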); conditions: H69AR lung tumor cells viability, ATP luminescence, 72 h; at 10 µM; stronger effect = lower value
[6] = MRP1 drug-resistance reversers in H69AR cells – cell-based, doxorubicin co-treatment, pilot screen (AID 601;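 active means viability loss from added drug above about 55%, and viability with drug at most 40%, in both replicates, limit read from the data, passing the limit was not always enough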); conditions: CellTiter-Glo, 72 h, at 10 µM; for differential viability (reversal): stronger effect = higher value
[7] = yeast transport mutant growth inhibition pilot in 384-well plates, post-Golgi transport modulator project (AID 636; in the data active means inhibition above about 31%); conditions: absorbance 615 nm, about 18 h, stronger effect = higher value
[8] = growth suppression of yeast trafficking mutant, preliminary HTS, modulators of trafficking downstream of Golgi apparatus project, 1536-format plate, OD 615 nm (AID 637; in the data active means inhibition above about 30%); conditions: yeast transport mutant growth, absorbance 615 nm, 18 h; stronger effect = higher value
[9] = H69AR cells + 2 uM doxorubicin, measured here: viability with 2 uM doxorubicin, stronger effect = lower value
[10] = H69AR cells, compound alone cytotoxicity

Receptor tyrosine-protein kinase erbB-2 (Homo sapiens), sequence (P04626 whole entry, looked up): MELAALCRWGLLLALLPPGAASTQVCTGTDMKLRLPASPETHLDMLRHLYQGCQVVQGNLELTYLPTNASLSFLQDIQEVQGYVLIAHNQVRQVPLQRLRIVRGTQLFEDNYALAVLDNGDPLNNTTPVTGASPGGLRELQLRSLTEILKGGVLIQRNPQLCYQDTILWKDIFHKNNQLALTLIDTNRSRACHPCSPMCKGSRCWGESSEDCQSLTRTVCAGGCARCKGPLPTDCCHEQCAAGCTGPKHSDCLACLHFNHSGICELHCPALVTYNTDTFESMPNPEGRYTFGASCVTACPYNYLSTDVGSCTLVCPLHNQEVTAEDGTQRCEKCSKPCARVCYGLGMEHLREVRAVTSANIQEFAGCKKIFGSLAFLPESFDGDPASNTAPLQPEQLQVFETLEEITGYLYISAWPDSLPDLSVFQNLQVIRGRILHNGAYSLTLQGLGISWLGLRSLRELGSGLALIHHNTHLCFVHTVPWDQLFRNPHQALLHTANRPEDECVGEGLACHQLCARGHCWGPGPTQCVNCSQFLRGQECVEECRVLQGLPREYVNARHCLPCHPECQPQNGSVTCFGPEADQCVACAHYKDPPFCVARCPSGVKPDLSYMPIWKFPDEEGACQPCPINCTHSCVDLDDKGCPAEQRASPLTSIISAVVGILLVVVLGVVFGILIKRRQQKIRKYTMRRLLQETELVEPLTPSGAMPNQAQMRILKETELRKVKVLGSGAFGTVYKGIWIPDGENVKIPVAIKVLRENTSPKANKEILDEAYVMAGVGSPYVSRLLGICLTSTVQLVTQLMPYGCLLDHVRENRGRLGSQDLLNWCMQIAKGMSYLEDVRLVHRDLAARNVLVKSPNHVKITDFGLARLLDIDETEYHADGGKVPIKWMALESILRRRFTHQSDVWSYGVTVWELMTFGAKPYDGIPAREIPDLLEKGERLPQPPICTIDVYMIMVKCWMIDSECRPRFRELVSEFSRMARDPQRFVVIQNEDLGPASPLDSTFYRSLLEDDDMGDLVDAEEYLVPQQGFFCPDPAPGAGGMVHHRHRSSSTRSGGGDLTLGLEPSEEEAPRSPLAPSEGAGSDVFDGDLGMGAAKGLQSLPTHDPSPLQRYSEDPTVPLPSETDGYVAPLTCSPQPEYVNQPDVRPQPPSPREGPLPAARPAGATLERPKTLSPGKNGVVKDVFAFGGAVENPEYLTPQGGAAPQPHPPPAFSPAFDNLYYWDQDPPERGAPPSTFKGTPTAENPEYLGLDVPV

| SMILES | viability [1] [%] | Her2 level [2] | viability [3] | viability [4] | viability [5] | differential viability (reversal) ([6]; H69AR cells + 2 uM doxorubicin) | viability [6, 9] [%] | viability [6, 10] [%] | inhibition [7] | inhibition [8] |
| --- | --- | --- | --- | --- | --- | --- | --- | --- | --- | --- |
| COc1ncnc2c1N=C1CC(C)(C)CC(N)=C1S2 | 92.5 | 86% (inactive) | 92.5% (inactive) | 99% (inactive) | 87.5% (inactive) | 4.68% (inactive) | 82.8 | 87.5 | -5.07% (inactive) | -2.3% (inactive) |
| O=C(COC(=O)C1CC(=O)N(c2ccccc2)C1)c1ccccc1 (stereo not given) | 99.5 | 107% (inactive) | 99.5% (inactive) | 101% (inactive) | 86.6% (inactive) | -9.89% (inactive) | 96.5 | 86.6 | 4.1% (inactive) | -6.67% (inactive) |
| CCCn1cnc2c(c1=O)c1nc3ccccc3nc1n2Cc1ccccc1OC | 99 | 97% (inactive) | 99% (inactive) | 91.9% (inactive) | 86.4% (inactive) | -1.82% (inactive) | 88.2 | 86.4 | -7.11% (inactive) | -2.22% (inactive) |
| Nc1nc2sc3c(c2c(=O)s1)CCCC3 | 112 | 108% (inactive) | 112% (inactive) | 60.3% (inactive) | 74.7% (inactive) | -3.39% (inactive) | 78.1 | 74.7 | -2.24% (inactive) | 1.31% (inactive) |
| CC(=O)Nc1ccc(Oc2ccc3nc(C)[nH]c3c2)cc1 | 97.5 | 93.5% (inactive) | 97.5% (inactive) | 113% (inactive) | 95.4% (inactive) | -9.67% (inactive) | 105 | 95.4 | -6.58% (inactive) | -10.3% (inactive) |
| Cc1ccc(-c2nnn(CC(=O)N(CC3CCCO3)C(C(=O)NC(C)(C)C)c3ccc(F)cc3)n2)o1 (stereo not given) | 106 | 96% (inactive) | 106% (inactive) | 100% (inactive) | 101% (inactive) | 3.52% (inactive) | 97.4 | 101 | -1.07% (inactive) | -4.03% (inactive) |
| CC(=O)OCC1OC(c2ccccc2)C(OC(C)=O)C(OC(C)=O)C1OC(C)=O (stereo not given) | 90 | 94.5% (inactive) | 90% (inactive) | 108% (inactive) | 98.8% (inactive) | -1.94% (inactive) | 101 | 98.8 | -3.21% (inactive) | -3.83% (inactive) |
| COc1ccc(OCC(=O)Nc2cccc3ncccc23)cc1 | 98 | 94.5% (inactive) | 98% (inactive) | 104% (inactive) | 91.4% (inactive) | 0.15% (inactive) | 91.2 | 91.4 | -3.73% (inactive) | 3.61% (inactive) |
| COc1ccccc1Nc1nc(N)nc(CSc2nccc(C)n2)n1 | 99 | 90.5% (inactive) | 99% (inactive) | 107% (inactive) | 91% (inactive) | 5.23% (inactive) | 85.7 | 91 | -3.82% (inactive) | 0% (inactive) |
| CCCCN(CCCC)C(=O)CN(C)S(=O)(=O)c1ccc2c(c1)n(C)c(=O)c(=O)n2C | 99.5 | 86% (inactive) | 99.5% (inactive) | 113% (inactive) | 96.1% (inactive) | 3.39% (inactive) | 92.7 | 96.1 | -2.24% (inactive) | 2.38% (inactive) |
| CN1C(=O)CC(C(=O)Nc2ccc(F)cc2)SC1=Nc1ccc2c(c1)OCO2 (stereo not given) | 88 | 73% (inactive) | 88% (inactive) | 95% (inactive) | 82.5% (inactive) | 2.84% (inactive) | 79.6 | 82.5 | -7.16% (inactive) | 0.83% (inactive) |
| COC(=O)c1ccc2ncccc2c1 | 110 | 131% (inactive) | 110% (inactive) | 111% (inactive) | 107% (inactive) | 7.81% (inactive) | 98.8 | 107 | -1.32% (inactive) | 7.7% (inactive) |
| Cc1cccc2cc(CN(CCN3CCCC3)C(=O)NC3CCCCC3)c(=O)[nH]c12 | 83 | 78.5% (inactive) | 83% (inactive) | 76.5% (inactive) | 91% (inactive) | -1.06% (inactive) | 92 | 91 | -6.08% (inactive) | -0.16% (inactive) |
| COC(=O)c1cc(Br)c(=O)n(-c2nccs2)c1 | 121 | 93.5% (inactive) | 121% (inactive) | 107% (inactive) | 96.5% (inactive) | 9.32% (inactive) | 87.2 | 96.5 | -4.27% (inactive) | -6.39% (inactive) |
| C[C@H](NC(=O)Nc1cccc(C(F)(F)F)c1)C(=O)O | 108 | 108% (inactive) | 108% (inactive) | 94.3% (inactive) | 93.2% (inactive) | 5.33% (inactive) | 87.9 | 93.2 | -3.07% (inactive) | 1.61% (inactive) |
| O=C(CCSc1ccccc1)N1CCOCC1 | 94 | 98.5% (inactive) | 94% (inactive) | 96.7% (inactive) | 93.5% (inactive) | -0.87% (inactive) | 94.4 | 93.5 | -5.39% (inactive) | -2.13% (inactive) |
| CCC1(CC)NC(=O)NC1=O | 110 | 90% (inactive) | 110% (inactive) | 85% (inactive) | 105% (inactive) | 14.9% (inactive) | 90.1 | 105 | -4.74% (inactive) | 3.11% (inactive) |
| O=C(CSc1nnnn1-c1ccc(Cl)cc1)NC(=O)Nc1ccc2c(c1)OCCO2 | 104 | 101% (inactive) | 104% (inactive) | 66.9% (inactive) | 75.5% (inactive) | 0.67% (inactive) | 74.8 | 75.5 | -6% (inactive) | 3.02% (inactive) |
| Cc1cc(C)c2c(CC(=O)NCc3ccco3)coc2c1 | 94 | 81.5% (inactive) | 94% (inactive) | 71.3% (inactive) | 91.1% (inactive) | 1.32% (inactive) | 89.8 | 91.1 | -6.27% (inactive) | -6.03% (inactive) |
| O=C(O)C1CCCN1C(=O)Nc1ccc(F)cc1 (stereo not given) | 87 | 90.5% (inactive) | 87% (inactive) | 106% (inactive) | 93.6% (inactive) | 10.5% (inactive) | 83.1 | 93.6 | -4.73% (inactive) | -8.5% (inactive) |
| CN(C)S(=O)(=O)NC(c1ccccc1)c1ccccc1 | 93 | 97% (inactive) | 93% (inactive) | 105% (inactive) | 105% (inactive) | 15.6% (inactive) | 88.9 | 105 | -8% (inactive) | -2.38% (inactive) |
| O=c1[nH]c(NCc2ccco2)nnc1Cc1ccccc1Cl | 96.5 | 84% (inactive) | 96.5% (inactive) | 41.2% (inactive) | 13.3% (active) | -44.5% (inactive) | 57.8 | 13.3 | -7.67% (inactive) | 4.92% (inactive) |
| O=[n+]1c2c(n([O-])c3cc(F)c(N4CCCC4)cc31)CCC2 | 101 | 86.5% (inactive) | 101% (inactive) | 90.6% (inactive) | 74% (inactive) | 5.59% (inactive) | 68.4 | 74 | -2.57% (inactive) | 1.9% (inactive) |
| CCOC(=O)C1=C(O)CCn2c1nc1ccccc12 | 122 | 116% (inactive) | 122% (inactive) | 101% (inactive) | 101% (inactive) | 17.7% (inactive) | 83.6 | 101 | -8.9% (inactive) | 0% (inactive) |
| COc1cc(Br)cc(CN2CCN(C/C=C/c3ccccc3)CC2)c1O | 81 | 93.5% (inactive) | 81% (inactive) | 79.5% (inactive) | 93.2% (inactive) | 7.21% (inactive) | 86 | 93.2 | 0.93% (inactive) | 11.3% (inactive) |
| CCC(C)(C)NC(=O)CN(Cc1ccc2c(c1)OCO2)C(=O)CCC(=O)Nc1ccccn1 | 132 | 118% (inactive) | 132% (inactive) | 105% (inactive) | 92.5% (inactive) | 2.38% (inactive) | 90.1 | 92.5 | -5.06% (inactive) | -2.3% (inactive) |
| Cc1ccc(S(=O)(=O)N(CC(=O)N2CCOCC2)CC(=O)N2CCOCC2)cc1 | 104 | 87% (inactive) | 104% (inactive) | 110% (inactive) | 107% (inactive) | 5.66% (inactive) | 101 | 107 | -4.87% (inactive) | 3.17% (inactive) |
| CCN(CC)CCN1C(=O)C(O)=C(C(=O)c2cccs2)C1c1ccccn1 (stereo not given) | 86 | 82% (inactive) | 86% (inactive) | 100% (inactive) | 98% (inactive) | 18.6% (inactive) | 79.5 | 98 | -4.86% (inactive) | -1.59% (inactive) |
